Data reported in ChEMBL document CHEMBL3580574, “Design, Synthesis, and Biological Evaluation of Hexacyclic Tetracyclines as Potent, Broad Spectrum Antibacterial Agents” (J Med Chem, 2015).
Values after ≈ are worked out from the molar mass of the structure shown.

How the values were obtained:
Format in all cases: functional
Staphylococcus aureus [1] = assay: Antibacterial activity against tet(K) tetracycline-resistant Staphylococcus aureus 158 assessed as bacterial growth inhibition by susceptibility testing assay; settings: Staphylococcus aureus, 158; read-out: MIC
Enterobacter cloacae = assay: Antibacterial activity against tet(A) tetracycline-resistant Enterobacter cloacae 603 assessed as bacterial growth inhibition by susceptibility testing assay; settings: Enterobacter cloacae, 603; read-out: MIC
How it was run: (§1)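 Broth microdilution MIC per CLSI in 96-well plates; compound stocks prepared and serially diluted in sterile deionized water; cation-adjusted Mueller Hinton broth prepared fresh and held at 4 °C before testing, supplemented with lysed horse blood as appropriate; runs accepted when comparator antibiotics fell within QC ranges for appropriate ATCC quality control strains.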

Enterococcus faecium = assay: Antibacterial activity against tet(M) tetracycline-resistant Enterococcus faecium 404 assessed as bacterial growth inhibition by susceptibility testing assay; settings: Enterococcus faecium, 404; read-out: MIC
Staphylococcus aureus [2] = assay: Antibacterial activity against Staphylococcus aureus 101 ATCC 29213 assessed as bacterial growth inhibition by susceptibility testing assay; settings: Staphylococcus aureus, 101 ATCC 29213; read-out: MIC
How it was run: (§2)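 Broth microdilution MIC per CLSI in cation-adjusted Mueller Hinton broth, made fresh and held at 4 °C before testing. Medium supplemented with lysed horse blood where appropriate. Compound stocks prepared and serially diluted in sterile deionized water. Runs were accepted against QC ranges for comparator antibiotics and ATCC QC strains.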

Burkholderia cenocepacia = assay: Antibacterial activity against Burkholderia cenocepacia 240 assessed as bacterial growth inhibition by susceptibility testing assay; settings: Burkholderia cenocepacia, 240; read-out: MIC
How it was run: (§3)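 Medium supplemented with lysed horse blood where appropriate. Compound stocks prepared and serially diluted in sterile deionized water. Runs were accepted against QC ranges for comparator antibiotics and ATCC QC strains.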

Proteus mirabilis = assay: Antibacterial activity against Proteus mirabilis 385 assessed as bacterial growth inhibition by susceptibility testing assay; settings: Proteus mirabilis, 385; read-out: MIC; how it was run: as §2
Streptococcus pneumoniae = assay: Antibacterial activity against tet(M) tetracycline-resistant Streptococcus pneumoniae 160 assessed as bacterial growth inhibition by susceptibility testing assay; settings: Streptococcus pneumoniae, 160; read-out: MIC
[3] = tested on: Stenotrophomonas maltophilia; assay: Antibacterial activity against Stenotrophomonas maltophilia 256 assessed as bacterial growth inhibition by susceptibility testing assay; settings: Stenotrophomonas maltophilia, 256; read-out: MIC; how it was run: as §3
Klebsiella pneumoniae = assay: Antibacterial activity against Klebsiella pneumoniae 457 harboring CTX-M-15 gene assessed as bacterial growth inhibition by susceptibility testing assay; settings: Klebsiella pneumoniae, 457; read-out: MIC; how it was run: as §1
Acinetobacter baumannii = assay: Antibacterial activity against tet(B) tetracycline-resistant Acinetobacter baumannii 250 assessed as bacterial growth inhibition by susceptibility testing assay; settings: Acinetobacter baumannii, 250; read-out: MIC; how it was run: as §1
Staphylococcus aureus [4] = assay: Antibacterial activity against methicillin-resistant, tet(M) tetracycline-resistant Staphylococcus aureus 161 assessed as bacterial growth inhibition by susceptibility testing assay; settings: Staphylococcus aureus, 161; read-out: MIC; how it was run: as §1
Enterococcus faecalis = assay: Antibacterial activity against tet(M) tetracycline-resistant Enterococcus faecalis 327 assessed as bacterial growth inhibition by susceptibility testing assay; settings: Enterococcus faecalis, 327; read-out: MIC; how it was run: as §1
Escherichia coli [5] = assay: Antibacterial activity against Escherichia coli 107 ATCC 25922 assessed as bacterial growth inhibition by susceptibility testing assay; settings: Escherichia coli, 107 ATCC 25922; read-out: MIC; how it was run: as §2
Pseudomonas aeruginosa = assay: Antibacterial activity against Pseudomonas aeruginosa 555 BAA-47 assessed as bacterial growth inhibition by susceptibility testing assay; settings: Pseudomonas aeruginosa, 555 BAA-47; read-out: MIC; how it was run: as §2
Escherichia coli [6] = assay: Antibacterial activity against tet(A) tetracycline-resistant Escherichia coli 155 assessed as bacterial growth inhibition by susceptibility testing assay; settings: Escherichia coli, 155; read-out: MIC; how it was run: as §1

| SMILES | MIC (Staphylococcus aureus [1]) | MIC (Enterobacter cloacae) | MIC (Enterococcus faecium) | MIC (Staphylococcus aureus [2]) | MIC (Burkholderia cenocepacia) | MIC (Proteus mirabilis) | MIC (Streptococcus pneumoniae) | MIC [3] | MIC (Klebsiella pneumoniae) | MIC (Acinetobacter baumannii) | MIC (Staphylococcus aureus [4]) | MIC (Enterococcus faecalis) | MIC (Escherichia coli [5]) | MIC (Pseudomonas aeruginosa) | MIC (Escherichia coli [6]) |
| --- | --- | --- | --- | --- | --- | --- | --- | --- | --- | --- | --- | --- | --- | --- | --- |
| CN(C)[C@@H]1C(O)=C(C(N)=O)C(=O)[C@@]2(O)C(O)=C3C(=O)c4c(O)c5c(c(F)c4C[C@H]3C[C@@H]12)[C@@H]1[C@@H](CCN1CCNCC(F)F)CN5 | 0.0312 µg/mL (≈ 0.0491 µM) | 8 µg/mL (≈ 12.6 µM) | 0.0625 µg/mL (≈ 0.0983 µM) | 0.5 µg/mL (≈ 0.787 µM) | 32 µg/mL (≈ 50.3 µM) | 8 µg/mL (≈ 12.6 µM) | ≤ 0.0156 µg/mL | 4 µg/mL (≈ 6.29 µM) | 4 µg/mL (≈ 6.29 µM) | 8 µg/mL (≈ 12.6 µM) | 1 µg/mL (≈ 1.57 µM) | 0.125 µg/mL (≈ 0.197 µM) | 0.25 µg/mL (≈ 0.393 µM) | > 32 µg/mL | 4 µg/mL (≈ 6.29 µM) |
| CN(C)[C@@H]1C(O)=C(C(N)=O)C(=O)[C@@]2(O)C(O)=C3C(=O)c4c(O)c5c(c(OC(F)(F)F)c4C[C@H]3C[C@@H]12)[C@@H]1[C@H](CN5)CC2COCCN21 (stereo not given in full) | 0.5 µg/mL (≈ 0.769 µM) | > 32 µg/mL | 0.25 µg/mL (≈ 0.384 µM) | 2 µg/mL (≈ 3.07 µM) | > 32 µg/mL | > 32 µg/mL | 0.0625 µg/mL (≈ 0.0961 µM) | 16 µg/mL (≈ 24.6 µM) | > 32 µg/mL | 16 µg/mL (≈ 24.6 µM) | 4 µg/mL (≈ 6.15 µM) | 0.5 µg/mL (≈ 0.769 µM) | 4 µg/mL (≈ 6.15 µM) | > 32 µg/mL | 16 µg/mL (≈ 24.6 µM) |
| CN(C)[C@@H]1C(O)=C(C(N)=O)C(=O)[C@@]2(O)C(O)=C3C(=O)c4c(O)c5c(c(OC(F)(F)F)c4C[C@H]3C[C@@H]12)[C@@H]1[C@H](CN5)CC2CCCCN21 (stereo not given in full) | ≤ 0.0156 µg/mL | 4 µg/mL (≈ 6.17 µM) | ≤ 0.0156 µg/mL | 0.0625 µg/mL (≈ 0.0964 µM) | 8 µg/mL (≈ 12.3 µM) | 4 µg/mL (≈ 6.17 µM) | ≤ 0.0156 µg/mL | 1 µg/mL (≈ 1.54 µM) | 4 µg/mL (≈ 6.17 µM) | 2 µg/mL (≈ 3.08 µM) | 0.25 µg/mL (≈ 0.385 µM) | 0.0312 µg/mL (≈ 0.0481 µM) | ≤ 0.0156 µg/mL | 16 µg/mL (≈ 24.7 µM) | 0.125 µg/mL (≈ 0.193 µM) |
| CN(C)[C@@H]1C(O)=C(C(N)=O)C(=O)[C@@]2(O)C(O)=C3C(=O)c4c(O)cccc4[C@@](C)(O)[C@H]3C[C@@H]12 [TETRACYCLINE] |  | > 32 µg/mL |  | 0.125 µg/mL (≈ 0.281 µM) |  | > 32 µg/mL |  |  | 8 µg/mL (≈ 18 µM) | > 32 µg/mL | 64 µg/mL (≈ 144 µM) | > 32 µg/mL | 1 µg/mL (≈ 2.25 µM) | > 32 µg/mL | > 64 µg/mL |
| CC(=O)N(C)CCN1CCC2CNc3c(O)c4c(c(F)c3C21)C[C@H]1C[C@H]2[C@H](N(C)C)C(O)=C(C(N)=O)C(=O)[C@@]2(O)C(O)=C1C4=O (mixture of isomers) | 1 µg/mL | > 32 µg/mL | 32 µg/mL | 4 µg/mL | > 32 µg/mL | > 32 µg/mL | 4 µg/mL | > 32 µg/mL | > 32 µg/mL | > 32 µg/mL | > 32 µg/mL | > 32 µg/mL | 8 µg/mL | > 32 µg/mL | 32 µg/mL |
| CN(C)[C@@H]1C(O)=C(C(N)=O)C(=O)[C@@]2(O)C(O)=C3C(=O)c4c(O)c5c(c(OC(F)(F)F)c4C[C@H]3C[C@@H]12)C1NCCC1CN5 (mixture of isomers) | 0.25 µg/mL | 8 µg/mL | 0.25 µg/mL | 0.5 µg/mL | > 32 µg/mL | 4 µg/mL | 0.25 µg/mL | 16 µg/mL | 2 µg/mL | > 32 µg/mL | 2 µg/mL | 0.5 µg/mL | 0.5 µg/mL | 32 µg/mL | 2 µg/mL |
